Data set [1] can be described thus: Selectivity ratio of MIC for antibacterial activity against Bacteroides fragilis HM-709 to antibacterial activity against Clostridioides difficile NR-13435 isolate 9. The data set is classed as ADME.
Data set [2] concerns Clostridioides difficile. Kind of data set: Antimicrobial activity against Clostridioides difficile ATCC 43255 assessed as drug resistance by measuring frequency of mutation at 15 times of MIC after 48 hrs. Type of data set: functional.
Data set [3] in a line: Selectivity ratio of MIC for antibacterial activity against Bacteroides fragilis HM-709 to antibacterial activity against Clostridioides difficile NR-13432 isolate 6. Type of data set: ADME.
Another data set relates to Lactobacillus crispatus. Kind of data set: Antibacterial activity against Lactobacillus crispatus HM-371 assessed as reduction in microbial growth after 48 hrs by broth microdilution method. A digest of the protocol:
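Gut commensal MICs by broth microdilution: a 0.5 McFarland suspension was diluted to ~5 × 10^5 CFU/mL in BHIS broth (Bacteroides) or MRS broth (Lactobacillus). Agents were serially diluted and incubated 48 h at 37°C. MIC was read by visual inspection of growth.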
In general terms: In broth dilution the organism is exposed to a series of concentrations in liquid medium.

The nature of data set [4]: Selectivity ratio of MIC for antibacterial activity against Bacteroides fragilis HM-711 to antibacterial activity against Clostridioides difficile NR-32891 P13. Type of data set: ADME.
Data set [5] is described as follows: Selectivity ratio of MIC for antibacterial activity against Bacteroides fragilis HM-709 to antibacterial activity against Clostridioides difficile NR-32891 P13. Type of data set: ADME.
The nature of data set [6]: Selectivity ratio of MIC for antibacterial activity against Bacteroides dorei HM-719 to antibacterial activity against Clostridioides difficile NR-13432 isolate 6. The data set is classed as ADME.
The nature of data set [7]: Selectivity ratio of MIC for antibacterial activity against Bacteroides fragilis HM-711 to antibacterial activity against Clostridioides difficile NR-32904 P30. Type of data set: ADME.
Data set [8] in a line: Selectivity ratio of MIC for antibacterial activity against Bacteroides fragilis HM-711 to antibacterial activity against Clostridioides difficile NR-13432 isolate 6. The data set is classed as ADME.
Data set [9] can be described thus: Selectivity ratio of cytotoxicity against human Caco-2 cells to MIC for antibacterial against clostridioides difficile ATCC BAA 1801. Type of data set: toxicity, cell-based.
Data set [10] deals with Clostridioides difficile. Kind of data set: Potency index, ratio of vancomycin MIC to test compound MIC for antibacterial activity against Clostridioides difficile NR-32904 P30. Type of data set: functional.
The test system of data set [11] is Clostridioides difficile. The experiment in a line: Antimicrobial activity against Clostridioides difficile ATCC 43255 assessed as drug resistance by measuring frequency of mutation at 20 times of MIC after 48 hrs. Type of data set: functional.
For another data set, the system named is Enterococcus faecalis. The experiment in a line: Antimicrobial activity against vancomycin-resistant Enterococcus […] ATCC 51299 assessed as reduction in microbial growth after 48 hrs by CLSI based broth microdilution method. Type of data set: functional. The method, boiled down: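 CLSI broth microdilution: strains were grown aerobically overnight on tryptone soy agar at 37°C. A 0.5 McFarland suspension was diluted to ~5 × 10^5 CFU/mL in cation-adjusted Mueller-Hinton broth (E. coli) or tryptone soy broth (enterococci), and agents were serially diluted.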

Take `O=C(Nc1nnc(-c2cc(Cl)cc(Cl)c2)o1)c1ccc(SC(F)(F)F)cc1`: the Selectivity ratio in data set [1], in data set [3], in data set [4], in data set [5], in data set [6] and in [7] was 100 throughout. Further, the Selectivity ratio in data set [8] was 100; in data set [9], over 9000. For the same compound, the Activity in the data set on Clostridioides difficile [2] and with Clostridioides difficile [11] was <1.1 10^-9No_unit in each case. Further, the MIC stood at 36.8 µM in the data set with Lactobacillus crispatus and 0.14 µM in the data set with Enterococcus faecalis. In addition, in the data set with Clostridioides difficile [10], the Ratio was found to be 2.5.
